Compound activity: PubChem, several laboratories
Shown is part of a subset that was picked to be rich in hits.
Bfl-1 A1 inh: inhibitors of the anti-apoptotic protein A1, read as caspase activation; MEF A1-2A-BIM cells, Caspase-Glo 3/7 luminescence, 3 h; percent of clofoctol response, vehicle zero; caspase activation, % (test concentration not listed); 330,000 compounds, 0.066% hits;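 active = over half of replicate activation scores above 10%, or exactly half above 10 with the replicate mean above 10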
XBP1 UPR activ: activators of adaptive arm of unfolded protein response (XBP1) | CHO-XBP1 luciferase reporter, IRE1-XBP1 UPR activation, luminescence; percent of tunicamycin response, DMSO as zero | activation, % at 20 µM | 330,000 compounds, 0.33% hits | AID 463104;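 active = versus positive control, 20 µM dose yields 30% or more activation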;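 also: 100% = tunicamycin at 10 µg/mL and 0% = DMSO only wells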
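Material: CHO cell line with stable XBP1 luciferase reporter; schedule: 16-18 h cell attachment at 37 °C, then 6 h compound exposure; signal: glow luminescence from Steady-Glo reagent; medium: serum-containing F12 medium, 10% FBS; benchmarks: tunicamycin 10 µg/mL and vehicle-only wells; read-out: percent activation relative to tunicamycin reference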
CHOP inhibitor: blocks CHOP induction under ER stress; CHO-K1 CHOP-promoter luciferase, tunicamycin-induced, 15-18 h; inhibition, % at 10 µM; 220,000 compounds, 3.8% hits; AID 2732;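 active = compounds that reduced the stress-induced luciferase reporter signal by more than about 70% of percent inhibition, limit read from the data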;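 also: 0% = tunicamycin plus vehicle and 100% = wells without tunicamycin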
CHOP UPR activ: activators of apoptotic arm of unfolded protein response (CHOP). 330,000 compounds, 0.34% hits. activation, % at 10 µM. CHO-CHOP luciferase reporter, UPR activation, luminescence; percent of tunicamycin response over DMSO baseline;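 active = at 10 µM dose, activation of 40% or more, normalized to positive control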;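 also: 100% = tunicamycin at 10 µg/mL and 0% = DMSO alone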
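Test system: CHO-CHOP cells, stable luciferase reporter of PERK-eIF2a-CHOP signalling | Quantity: 500 CHO-CHOP cells per well | Buffer or medium: F12 plus 10% serum | Compound dosing: 10 µM single point, 0.5% DMSO | Schedule: 6 h compound treatment, 37 °C | Signal: Luciferase luminescence | Control set: Tunicamycin high control, DMSO low control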
Numbers without * were called inactive; nt = no result shown.

SMILES | Bfl-1 A1 inh | XBP1 UPR activ | CHOP inhibitor | CHOP UPR activ
CC(C)Cn1c(N)c(C(=O)CSc2cc(Cl)ccc2Cl)c(=O)n(C)c1=O | -0.2 | 4.0 | 96.0* | 4.9
O=C(Nc1ccc(Cl)cc1)Nc1nc(-c2sccc2Br)cs1 | -1.3 | 11.2 | 68.3 | 11.0
CC(C)(C)c1csc(NC(=O)Nc2ccccc2)n1 | 0.5 | 4.1 | 76.4* | 6.4
COc1cccc(C(=O)Nc2nnc(S(=O)(=O)N(C)Cc3ccc(F)cc3)s2)c1 | -0.2 | -3.0 | nt | -0.2
CC(Nc1cc(N2CCOCC2)ccc1[N+](=O)[O-])c1ccccc1 (stereo not drawn) | 1.1 | 1.8 | 72.8* | -1.5
C(=N\Nc1nc2ccccc2[nH]1)/c1ccc2c(c1)OCCO2 | -1.8 | -3.7 | 19.2 | -0.1
O=C(NC(=S)NNC(=O)c1cccs1)c1ccccc1 | -0.7 | -0.9 | nt | -1.0
Cc1cc(C(=O)c2ccccc2)c(NC(=O)CN2CCOCC2)s1 | 0.6 | -0.8 | 9.8 | -1.9
CC(C)CN1C(=O)/C(=C(/C#N)C(=O)NC2CCCCC2)c2ccccc21 | -0.3 | -3.1 | 92.0* | -1.8
Cc1cccc(CCNC(=O)c2cc(=O)[nH]c3ccc(Br)cc23)c1 | -0.1 | -1.2 | 72.8* | -1.8
CCOC(=O)/C=C/C(=O)Nc1ccc(S(=O)(=O)Nc2c(C)cc(C)cc2C)cc1 | 1.1 | -0.5 | 34.4 | 0.8
CCOC(=O)c1c(C)[nH]c(C(=O)COC(=O)C(C)Oc2ccc(Cl)cc2Cl)c1C (stereo not drawn) | -0.9 | -0.7 | 74.6* | -0.3
COc1cc(-c2nc3ccc4ccccc4c3c3c2CCC3)cc(OC)c1OC | 0.0 | -1.7 | 56.9 | 0.5
CCc1ccc(-c2cc(C(=O)N/N=C/c3ccccn3)[nH]n2)cc1 | 0.5 | 8.9 | 40.4 | 3.0
Cc1cc(NC(=O)CSc2nc3ccccc3c(=O)n2Cc2ccccc2)no1 | 0.3 | -1.7 | 33.5 | 0.1
O=C(/C=C/c1ccccc1)OCCN1C(=O)c2ccccc2C1=O | 0.5 | -0.9 | nt | -0.8
CC(C)(C)c1ccc(-c2noc(CCC(=O)NCC3CCCO3)n2)cc1 (stereo not drawn) | -0.2 | -1.8 | 89.5* | -4.6
Cc1ccc(-n2[nH]c(C)c(C=Nc3ccc(S(=O)(=O)Nc4nccs4)cc3)c2=O)cc1 | -7.5 | -3.0 | -17.8 | 2.4
COc1cc(C(=O)NNC(=S)Nc2ccc(S(N)(=O)=O)cc2)cc(OC)c1OC | -0.7 | -2.8 | -16.8 | -1.9
O=C(Nc1ccsc1C(=O)NC1CCCCC1)c1ccc(F)cc1 | -0.1 | 3.7 | 70.3* | 0.2
Cc1cccc(COCC(CC(C)C)N2CCN(C(=O)c3ccc(C(F)(F)F)cc3)CCC2=O)c1 (stereo not drawn) | 0.0 | -1.4 | 43.5 | 1.2
O=S(=O)(Nc1ccc(Cl)cc1)c1ccc(N2CCOCC2)c(NC(=S)NCCN2CCOCC2)c1 | 2.4 | -2.6 | 80.9* | 1.7
C=C(C)COc1ccc(-c2nc(N)ncc2Oc2ccccc2OC)c(O)c1 | -1.3 | 3.8 | 92.6* | 1.2
Cc1ccc(N/C=C/C(=O)C(C)(C)C)c(O)c1 | -1.3 | 1.8 | 85.6* | 3.1
CCC(=O)c1ccccc1OCC(=O)Nc1c(C)cccc1C | -1.1 | 0.3 | 5.8 | -0.3
SMILES | Bfl-1 A1 inh | XBP1 UPR activ | CHOP inhibitor | CHOP UPR activ
CC(/C=C/C(=O)c1ccc(C)cc1)=C\c1ccccc1 | 0.3 | -2.4 | 90.9* | 5.1
CC(C)NC(=S)NC(c1ccccc1)(c1ccccc1)c1ccccc1 | -0.5 | -5.4 | nt | 1.9
CCc1cc(C(=O)Cc2cnn(-c3ccccc3)c2)c(O)cc1O | -0.7 | -2.0 | 77.5* | -2.2
O=C(NCC(c1ccco1)N1CCCC1)c1cc2cc(Cl)ccc2o1 (stereo not drawn) | 0.9 | -1.0 | nt | -0.3
COc1ccc(CCNC(=O)c2c[nH]c3ccc(F)cc3c2=O)cc1OC | 0.8 | -3.9 | nt | 2.4
CN(C)c1ccc(/C=C/c2nc3ccccc3s2)cc1 | -6.2 | -5.5 | 81.1* | -7.2
COc1cccc(N2CCN(c3nc(-c4ccccc4C)cc(=O)[nH]3)CC2)c1 | 1.6 | -3.0 | nt | -1.3
COc1cc(/C=N/NC(=O)COc2c(C)cc([N+](=O)[O-])cc2C)ccc1OC(=O)c1ccccc1Br | -0.6 | 4.5 | 76.3* | 2.5
CCCOc1ccc(Cn2c(=O)oc3ccc(C)cc32)cc1 | 1.3 | -2.8 | nt | 0.9
CN(C(=O)COC(=O)/C=C/c1ccc(C(F)(F)F)cc1)c1c(N)n(Cc2ccccc2)c(=O)[nH]c1=O | 0.1 | -2.2 | nt | -0.3
Cc1ccccc1Cn1c(=O)n(Cc2ccco2)c(=O)c2ccccc21 | 0.1 | 0.1 | 87.5* | -0.6
CC(=O)OCCN1C(=O)c2ccc(-c3nc4ccccc4c(=O)o3)cc2C1=O | -0.5 | -4.0 | nt | 1.2
CN(C)c1ccc(/C=N/NC(=O)CCCO)cc1 | 0.3 | 0.2 | -17.6 | 2.7
CCOc1cc2[nH]c(=S)n(C3CC3)c(=O)c2cc1OCC | 0.2 | -2.2 | -17.9 | 1.6
COc1ccc(CCNC/C=C/c2ccccc2)cc1 | -0.5 | nt | nt | nt
CCN(CCCNC(=O)CN1C(=O)COc2ccccc21)c1cccc(C)c1 | 1.0 | -5.1 | 86.5* | -0.1
CCN(CC(=O)Nc1cccc(C#N)c1)CC(=O)Nc1cccc(OC)c1 | -0.3 | -1.4 | -16.4 | 0.3
COc1ccc(CNC(=O)c2cc(-c3ccncc3)nc3c(C)cc(C)cc23)cc1OC | 0.5 | -1.9 | 88.5* | 1.5
O=C(NCc1cccc(Cl)c1)c1cnn2c1NC(c1ccco1)CC2C(F)(F)F (stereo not drawn) | 0.0 | 0.4 | 91.2* | 0.6
Cc1cccc(NC(=O)CSc2nnc(-c3cc(C)n(-c4ccccc4)c3C)o2)c1C | -0.3 | -5.2 | 90.8* | -7.1
CC(C)(C)c1ccc(NC(=O)CSc2nnc(-c3n[nH]c4ccccc34)o2)cc1 | -1.3 | 1.3 | 93.5* | 3.2
CCOC(=O)c1c(C)[nH]c(C(=O)OCCOc2ccccc2C)c1C | nt | nt | 74.3* | nt
O=c1[nH]c2cc(Cl)c(Cl)cc2[nH]c1=O | nt | nt | -24.6 | nt
O=C(O)c1ccccc1N/N=C/C1=C(N2CCOCC2)C(=C\c2ccccc2)/CC1 | 0.2 | 0.9 | 16.8 | 2.5
CCOC(=O)c1c(C)nc2ccc(Cl)cc2c1-c1ccccc1 | -0.8 | -4.9 | 82.2* | -0.3
Cc1cc([N+](=O)[O-])nn1CCCC(=O)Nc1cc(Oc2ccc(F)cc2)cc([N+](=O)[O-])c1 | 0.3 | 0.2 | 70.2* | -1.4
O=C(N=Nc1c(O)[nH]c2ccc([N+](=O)[O-])cc12)c1cc(-c2ccccc2Cl)nc2ccccc12 | 48.3* | 3.1 | 9.9 | 2.4
Fc1ccc2c(Cl)c(-c3nnc(-c4cccs4)o3)sc2c1 | -2.6 | -1.1 | 90.6* | 4.6
